Data on four molecules can be found in ChEMBL document CHEMBL1817648, “Synthesis and in vitro antibacterial activity of a series of novel gatifloxacin derivatives” (Eur J Med Chem, 2011).

Series [1] relates to Enterococcus faecium. As to the kind of experiment: Antibacterial activity against Enterococcus faecium 08-7 after 18 to 24 hrs by NCCLS M100-S11 two fold serial dilution method. The format is functional.
Series [2] deals with Staphylococcus aureus. As to the kind of experiment: Antibacterial activity against methicillin-sensitive Staphylococcus aureus 08-1 after 18 to 24 hrs by NCCLS M100-S11 two fold serial dilution method. It is filed as functional.
The test system of series [3] is Klebsiella pneumoniae. The experiment in a line: Antibacterial activity against Klebsiella pneumoniae 09-23 after 18 to 24 hrs by NCCLS M100-S11 two fold serial dilution method. The format is functional.
In series [4] the test system is Streptococcus pneumoniae. The experiment in a line: Antibacterial activity against Streptococcus pneumoniae 08-4 after 18 to 24 hrs by NCCLS M100-S11 two fold serial dilution method. It is filed as functional.
In series [5] the test system is Staphylococcus epidermidis. As to the kind of experiment: Antibacterial activity against methicillin-sensitive Staphylococcus epidermidis 09-3 after 18 to 24 hrs by NCCLS M100-S11 two fold serial dilution method. It is filed as functional. An outline of the steps: (§1)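 Two-fold serial dilution in agar medium. MIC read as the lowest concentration giving complete inhibition of bacterial growth after incubation at 35 °C for 18–24 h.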

For series [6], the system named is Pseudomonas aeruginosa. The experiment in a line: Antibacterial activity against Pseudomonas aeruginosa 09-34 after 18 to 24 hrs by NCCLS M100-S11 two fold serial dilution method. It is filed as functional.
Series [7] deals with Staphylococcus aureus. The experiment in a line: Antibacterial activity against methicillin-resistant Staphylococcus aureus 08-1 after 18 to 24 hrs by NCCLS M100-S11 two fold serial dilution method. The format is functional. An outline of the steps:
as §1

Series [8] has as its system Pseudomonas aeruginosa. The experiment in a line: Antibacterial activity against Pseudomonas aeruginosa 09-33 after 18 to 24 hrs by NCCLS M100-S11 two fold serial dilution method. It is filed as functional.
Series [9] concerns Enterococcus faecalis. The experiment in a line: Antibacterial activity against Enterococcus faecalis 08-10 after 18 to 24 hrs by NCCLS M100-S11 two fold serial dilution method. The format is functional.
Series [10] has as its system Escherichia coli. As to the kind of experiment: Antibacterial activity against Escherichia coli 08-21 after 18 to 24 hrs by NCCLS M100-S11 two fold serial dilution method. It is filed as functional.
Series [11] can be described thus: Cytotoxicity against african green monkey Vero cells after 72 hrs by MTT assay. It is filed as cell-based. The following applies: chlorocebus sabaeus. The essentials: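 Vero cells were kept in Minimum Essential Medium with Earle's salts plus 10% fetal bovine serum at 37 °C under 5% CO₂. Cells were seeded at 1 × 10⁴ per well and allowed to recover 24 h. Medium was then replaced with assay medium containing compound or no drug, and cells were exposed for 72 h. CC₅₀ is the 50% cellular cytotoxic concentration.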

In series [12] the test system is Staphylococcus epidermidis. As to the kind of experiment: Antibacterial activity against methicillin-resistant Staphylococcus epidermidis 09-4 after 18 to 24 hrs by NCCLS M100-S11 two fold serial dilution method. The format is functional. An outline of the steps:
as §1

Series [13] has as its system Enterococcus faecalis. The experiment in a line: Antibacterial activity against Enterococcus faecalis 08-12 after 18 to 24 hrs by NCCLS M100-S11 two fold serial dilution method. It is filed as functional.
Series [14] concerns Klebsiella pneumoniae. As to the kind of experiment: Antibacterial activity against Klebsiella pneumoniae 09-22 after 18 to 24 hrs by NCCLS M100-S11 two fold serial dilution method. The format is functional.
For series [15], the system named is Pseudomonas aeruginosa. The experiment in a line: Antibacterial activity against Pseudomonas aeruginosa 09-32 after 18 to 24 hrs by NCCLS M100-S11 two fold serial dilution method. The format is functional.
In series [16] the test system is Pseudomonas aeruginosa. The experiment in a line: Antibacterial activity against Pseudomonas aeruginosa ATCC 27853 after 18 to 24 hrs by NCCLS M100-S11 two fold serial dilution method. The format is functional.
Series [17] concerns Streptococcus pneumoniae. As to the kind of experiment: Antibacterial activity against Streptococcus pneumoniae 08-2 after 18 to 24 hrs by NCCLS M100-S11 two fold serial dilution method. It is filed as functional.
In series [18] the test system is Escherichia coli. As to the kind of experiment: Antibacterial activity against Escherichia coli 08-22 after 18 to 24 hrs by NCCLS M100-S11 two fold serial dilution method. The format is functional.
Series [19] has as its system Enterococcus faecium. The experiment in a line: Antibacterial activity against Enterococcus faecium 08-2 after 18 to 24 hrs by NCCLS M100-S11 two fold serial dilution method. The format is functional.
The test system of series [20] is Staphylococcus aureus. As to the kind of experiment: Antibacterial activity against Staphylococcus aureus ATCC 25923 after 18 to 24 hrs by NCCLS M100-S11 two fold serial dilution method. The format is functional. The following applies: ATCC25923.
In series [21] the test system is Escherichia coli. As to the kind of experiment: Antibacterial activity against Escherichia coli ATCC 25922 after 18 to 24 hrs by NCCLS M100-S11 two fold serial dilution method. The format is functional. The following applies: ATCC25922.
Series [22] deals with Staphylococcus epidermidis. The experiment in a line: Antibacterial activity against methicillin-sensitive Staphylococcus epidermidis 09-6 after 18 to 24 hrs by NCCLS M100-S11 two fold serial dilution method. It is filed as functional. The essentials:
as §1

≈ marks a conversion by molar mass, not a printed value. Some results are limits rather than exact numbers.

As usually defined, the MIC is the lowest concentration found to suppress growth. Broadly, the CC50 is the concentration that lowers cell viability or growth by half. Take `COc1c(N2CCN(CCC(C)=O)C(C)C2)c(F)cc2c(=O)c(C(=O)O)cn(C3CC3)c12` (stereo not drawn): the MIC in series [1] came out at 4 µg/mL (≈ 8.98 µM); in series [2], 0.25 µg/mL (≈ 0.561 µM); in series [3] it was 0.5 µg/mL (≈ 1.12 µM); in [4], 0.25 µg/mL (≈ 0.561 µM); in [5], 0.25 µg/mL (≈ 0.561 µM); in [6], 0.5 µg/mL (≈ 1.12 µM). The MIC in [7] was determined as 0.5 µg/mL (≈ 1.12 µM); in series [8], 4 µg/mL (≈ 8.98 µM); in series [9], 4 µg/mL (≈ 8.98 µM); in series [10], 4 µg/mL (≈ 8.98 µM); in series [12] it was 0.25 µg/mL (≈ 0.561 µM); in series [13], 4 µg/mL (≈ 8.98 µM). Moreover, the minimum inhibitory concentration (MIC) stood at 0.5 µg/mL (≈ 1.12 µM) in [14]; 0.25 µg/mL (≈ 0.561 µM) in [15]; 1 µg/mL (≈ 2.24 µM) in series [16]; 4 µg/mL (≈ 8.98 µM) in [17]; 0.5 µg/mL (≈ 1.12 µM) in series [18]; 4 µg/mL (≈ 8.98 µM) in series [19]. Besides, the MIC in series [20] was determined as 0.06 µg/mL (≈ 0.135 µM); in series [21], 0.5 µg/mL (≈ 1.12 µM); in series [22], 0.25 µg/mL (≈ 0.561 µM). This molecule displayed a CC50 at 72 h in series [11] of 9.84 µg/mL (≈ 22.1 µM).

With `CO/N=C(\C)CN1CCN(c2c(F)cc3c(=O)c(C(=O)O)cn(C4CC4)c3c2OC)CC1C` (stereo not drawn), the MIC is greater than 128 µg/mL in [1]; 0.25 µg/mL (≈ 0.543 µM) in series [2]; greater than 128 µg/mL in series [3]; 2 µg/mL (≈ 4.34 µM) in [4]; 0.5 µg/mL (≈ 1.09 µM) in [5]; greater than 128 µg/mL in [6]. In addition, the minimal inhibitory concentration (MIC) in series [7] was greater than 128 µg/mL; in series [8], greater than 128 µg/mL; in series [9], greater than 128 µg/mL; in series [10], greater than 128 µg/mL; in series [12] it was 0.5 µg/mL (≈ 1.09 µM); in [13], greater than 128 µg/mL. The MIC in series [14] is greater than 128 µg/mL; in series [15], 64 µg/mL (≈ 139 µM); in series [16], 32 µg/mL (≈ 69.5 µM); in series [17] it was 64 µg/mL (≈ 139 µM); in series [18], greater than 128 µg/mL; in series [19], greater than 128 µg/mL. In addition, the MIC in [20] came to 0.5 µg/mL (≈ 1.09 µM); in series [21], 64 µg/mL (≈ 139 µM); in series [22] it was 4 µg/mL (≈ 8.69 µM). Also, half-maximal cytotoxicity in [11] (CC50 at 72 h) was put at 49.6 µg/mL (≈ 108 µM).

On to `CCO/N=C(\C)CN1CCN(c2c(F)cc3c(=O)c(C(=O)O)cn(C4CC4)c3c2OC)CC1C` (stereo not drawn), for which the MIC in series [1] is greater than 128 µg/mL; in [2], 0.25 µg/mL (≈ 0.527 µM); in series [3], greater than 128 µg/mL; in [4] it was 2 µg/mL (≈ 4.21 µM); in [5], 0.25 µg/mL (≈ 0.527 µM); in series [6], greater than 128 µg/mL. Further, the MIC was 0.25 µg/mL (≈ 0.527 µM) in [7]; greater than 128 µg/mL in series [8]; greater than 128 µg/mL in [9]; greater than 128 µg/mL in [10]; 0.25 µg/mL (≈ 0.527 µM) in series [12]; greater than 128 µg/mL in series [13]. For the same molecule, the MIC in series [14], in [15], in [16], in series [17], in series [18] and in series [19] was greater than 128 µg/mL in each case. The MIC in [20] stood at 0.125 µg/mL (≈ 0.263 µM); in series [21] it was 128 µg/mL (≈ 270 µM); in series [22], 0.25 µg/mL (≈ 0.527 µM). In series [11], this molecule had a CC50 at 72 h of 31.2 µg/mL (≈ 65.9 µM).

Turning to `COc1c(N2CCN(C/C(C)=N/NC(N)=O)C(C)C2)c(F)cc2c(=O)c(C(=O)O)cn(C3CC3)c12` (stereo not drawn), the MIC in [1] is greater than 128 µg/mL; in series [2] it was greater than 128 µg/mL; in series [3] it was greater than 128 µg/mL; in [4], 2 µg/mL (≈ 4.09 µM); in [5] it was 2 µg/mL (≈ 4.09 µM); in series [6], greater than 128 µg/mL. Further, the MIC in series [7] was 2 µg/mL (≈ 4.09 µM); in series [8] it was greater than 128 µg/mL; in [9], greater than 128 µg/mL; in series [10], greater than 128 µg/mL; in series [12], 2 µg/mL (≈ 4.09 µM); in series [13], greater than 128 µg/mL. For the same molecule, the MIC in [14] is greater than 128 µg/mL; in series [15], 64 µg/mL (≈ 131 µM); in series [16], greater than 128 µg/mL; in [17], 64 µg/mL (≈ 131 µM); in series [18] it was greater than 128 µg/mL; in series [19], greater than 128 µg/mL. The MIC in series [20] was 4 µg/mL (≈ 8.19 µM); in series [21], greater than 128 µg/mL; in series [22] it was 1 µg/mL (≈ 2.05 µM). The same molecule registered a CC50 at 72 h in [11] of 500 µg/mL (≈ 1020 µM).
